Assay [1] concerns Calf thymus DNA. Put plainly: Binding affinity to calf thymus DNA assessed as bathochromic shift after 30 mins by spectral analysis. Conditions: Bos taurus. Type of assay: nucleic-acid assay.
Assay [2] deals with Calf thymus DNA. Description: Binding affinity to calf thymus DNA assessed as hypochromic shift after 30 mins by spectral analysis. It counts as nucleic-acid assay. As to conditions: Bos taurus.
For assay [3], the system named is Calf thymus DNA. Put plainly: Binding affinity to calf thymus DNA assessed as isosbestic point after 30 mins by spectral analysis. It counts as nucleic-acid assay. As to conditions: Bos taurus.
The test system of a further assay is P388. Description: Antitumor activity against mouse P388 cells allografted in CD2F1 mouse assessed as increase in life span at 25 mg/kg administered daily for 9 days. It counts as functional. In a few lines:
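P-388 leukaemia in CD2F1 mice, screened by the NCI Drug Research and Development Program. Dosing was by daily injection for 9 days, up to 25 mg/kg per injection. The read-out was increased life span (ILS), with ILS >25% taken as the minimum for activity.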

Assay [4] deals with Bacillus spizizenii. Description: Antibacterial activity against Bacillus subtilis ATCC 6633 at 40 ug/ml by cup-plate diffusion assay. Type of assay: functional. As to conditions: read-out: IZ. In a few lines: (§1)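 Cup-plate agar diffusion with 6-mm stainless steel cylinders on nutrient agar seeded with B. subtilis ATCC 6633, incubated at 37 °C. Activity is read as the zone of inhibition, compared with actinomycin D standards. On repeat assays, test concentrations were adjusted to give zones of roughly the same size as the standards.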

Assay [5] deals with Bacillus spizizenii. Description: Antibacterial activity against Bacillus subtilis ATCC 6633 at 40 ug/ml by cup-plate diffusion assay relative to actinomycin D. Type of assay: functional. In a few lines: as §1
For assay [6], the system named is Calf thymus DNA. Put plainly: Binding affinity to calf thymus DNA at DNA/drug ratio of 12:1 after 30 mins by ultracentrifugation method. It counts as nucleic-acid assay. Conditions: Bos taurus. Put shortly:
(§2)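 Drug at about 5×10^-6 M with calf thymus DNA at 0, 1.94, 2.27, 3.35 and 9.45×10^-5 M in pH 7.00 1 M NaCl–0.008 M Tris buffer, equilibrated 30 min, then spun at 150 000g for 6 h at 25 °C. Free drug was measured in the supernatant. Bound drug was measured by dissolving the pellet in 50% DMF and reading A443 against drug in 50% DMF. Repeated at varied drug/DNA ratios.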

In assay [7] the test system is Calf thymus DNA. Put plainly: Binding affinity to calf thymus DNA at DNA/drug ratio of 25:1 after 30 mins by ultracentrifugation method. It counts as nucleic-acid assay. As to conditions: Bos taurus. Put shortly:
as §2

Assay [8] has as its system Calf thymus DNA. Description: Binding affinity to calf thymus DNA assessed as reduction in absorbance after 30 mins by spectral analysis. Set-up: scale not given: the % may be the effect or the level left. It counts as nucleic-acid assay. As to conditions: Bos taurus.
For assay [9], the system named is Bacillus spizizenii. Description: Antibacterial activity against Bacillus subtilis ATCC 6633 at 1.25 ug/ml by cup-plate diffusion assay. It counts as functional. As to conditions: read-out: IZ. In a few lines:
as §1

The test system of assay [10] is Bacillus spizizenii. Description: Antibacterial activity against Bacillus subtilis ATCC 6633 at 2.35 ug/ml by cup-plate diffusion assay. It counts as functional. As to conditions: read-out: IZ. Put shortly: as §1
The subject of assay [11] is Calf thymus DNA. Description: Binding affinity to calf thymus DNA after 30 mins by ultracentrifugation method. Type of assay: nucleic-acid assay. Conditions: Bos taurus. In a few lines: as §2
For assay [12], the system named is Bacillus spizizenii. Put plainly: Antibacterial activity against Bacillus subtilis ATCC 6633 at 5 ug/ml by cup-plate diffusion assay. It counts as functional. As to conditions: read-out: IZ. Put shortly: as §1
Assay [13] relates to Bacillus spizizenii. Description: Antibacterial activity against Bacillus subtilis ATCC 6633 at 2.50 ug/ml by cup-plate diffusion assay. As to conditions: read-out: IZ. Type of assay: functional. In a few lines: as §1
Assay [14] has as its system Bacillus spizizenii. Put plainly: Antibacterial activity against Bacillus subtilis ATCC 6633 at 0.65 ug/ml by cup-plate diffusion assay. It counts as functional. Conditions: read-out: IZ. In a few lines: as §1
The test system of assay [15] is Bacillus spizizenii. Description: Antibacterial activity against Bacillus subtilis ATCC 6633 at 3.85 ug/ml by cup-plate diffusion assay. It counts as functional. Conditions: read-out: IZ. Put shortly: as §1

Each structure is given as a SMILES string. The source made the active and inactive calls. The calls are words filed in the database; no cut-off is given here. Starred links: 1 amine or outer side, 2 acyl side, 3 side chain; linkers in the order of their positions; H or OH if unused. Positions of bridges follow the written chain, without caps; N, C: chain ends. Non-standard residues stand in square brackets, D forms with d. Residues, ends and D or L forms follow the SMILES beside them. Chains are numbered I, II in the order given. Actinocin(1to9) = Cc1c2oc3c(C)ccc(C(=O)[*:2])c3nc-2c(C(=O)[*:1])c(N)c1=O; NMeV = CN[C@H](C(=O)O)C(C)C; Sar = CNCC(=O)O

Consider `COC(=O)[C@H](NC(=O)[C@@H](NC(=O)c1c2nc3c(C(=O)N[C@H](C(=O)N[C@@H](C(=O)OC)C(C)C)[C@@H](C)OC(C)=O)ccc(C)c3oc-2c(C)c(=O)c1N)[C@@H](C)OC(C)=O)C(C)C`, for which the outcome in the assay with Calf thymus DNA [1], with Calf thymus DNA [2] and with Calf thymus DNA [3] was inactive. In addition, the Activity result in the assay on P388 is listed as “<=25%”.

With `Cc1c2oc3c(C)ccc(C(=O)N[C@H](C(=O)N[C@@H](C(=O)O)C(C)C)[C@@H](C)O)c3nc-2c(C(=O)N[C@H](C(=O)N[C@@H](C(=O)O)C(C)C)[C@@H](C)O)c(N)c1=O`, the outcome in the assay with Calf thymus DNA [1], in the assay with Calf thymus DNA [2] and with Calf thymus DNA [3] was inactive. In the assay on P388, the Activity entry is “<=25%”. Moreover, the zone of inhibition at 40 µg/mL in the assay with Bacillus spizizenii [4] was 14.3 mm. For the same molecule, in the assay on Bacillus spizizenii [5], the Ratio amounted to 5.3.

`CNC(=O)[C@H](NC(=O)[C@@H](NC(=O)c1c2nc3c(C(=O)N[C@H](C(=O)N[C@@H](C(=O)NC)C(C)C)[C@@H](C)O)ccc(C)c3oc-2c(C)c(=O)c1N)[C@@H](C)O)C(C)C`: the outcome with Calf thymus DNA [1], in the assay on Calf thymus DNA [2] and with Calf thymus DNA [3] was inactive. For the same molecule, the Activity result in the assay on P388 was “<=25%”; with Calf thymus DNA [6], 17%. Also, the zone of inhibition at 40 µg/mL with Bacillus spizizenii [4] is 8.5 mm. The Ratio in the assay on Bacillus spizizenii [5] turned out to be 1.1.

Consider `COC(=O)[C@@H]1CCCN1C(=O)[C@H](NC(=O)[C@@H](NC(=O)c1c2nc3c(C(=O)N[C@H](C(=O)N[C@@H](C(=O)N4CCC[C@H]4C(=O)OC)C(C)C)[C@@H](C)O)ccc(C)c3oc-2c(C)c(=O)c1N)[C@@H](C)O)C(C)C`, for which the result with Calf thymus DNA [1], in the assay with Calf thymus DNA [2] and with Calf thymus DNA [3] was inactive. Besides, the Activity entry in the assay on P388 is reported as “<=25%”.

In the case of `COC(=O)[C@H](NC(=O)[C@@H](NC(=O)c1c2nc3c(C(=O)N[C@H](C(=O)N[C@@H](C(=O)OC)C(C)C)[C@@H](C)O)ccc(C)c3oc-2c(C)c(=O)c1N)[C@@H](C)O)C(C)C`, the result with Calf thymus DNA [1], with Calf thymus DNA [2] and in the assay on Calf thymus DNA [3] was inactive. Also, the Activity entry with P388 is “<=25%”; in the assay on Calf thymus DNA [7] it was 30%; in the assay with Calf thymus DNA [8] it was 10%. In addition, the zone of inhibition at 40 µg/mL with Bacillus spizizenii [4] is 16.6 mm. In addition, the Ratio in the assay with Bacillus spizizenii [5] is 9.6.

As to `Cc1c2oc3c(C)ccc(C(=O)N[C@@H]4C(=O)N[C@H](C(C)C)C(=O)N5CCC[C@H]5C(=O)N(C)CC(=O)N(C)[C@@H](C(C)C)C(=O)O[C@@H]4C)c3nc-2c(C(=O)N[C@@H]2C(=O)N[C@H](C(C)C)C(=O)N3CCC[C@H]3C(=O)N(C)CC(=O)N(C)[C@@H](C(C)C)C(=O)O[C@@H]2C)c(N)c1=O` [DACTINOMYCIN] (I: T[dV]P[Sar][NMeV] / II: T[dV]P[Sar][NMeV]; ester I:1-I:C, II:1-II:C; linker I:N-II:N via Actinocin(1to9)), the outcome in the assay with Calf thymus DNA [1], with Calf thymus DNA [2] and in the assay on Calf thymus DNA [3] was Active. Further, the zone of inhibition at 1.25 µg/mL in the assay with Bacillus spizizenii [9] came to 11.1 mm. Moreover, the Activity result in the assay with P388 is “<=25%”; with Calf thymus DNA [6], 70%; with Calf thymus DNA [7], 85%; in the assay on Calf thymus DNA [8], 30%. Also, in the assay on Bacillus spizizenii [10], the zone of inhibition at 2.35 µg/mL came to 14.3 mm. Further, the Ka in the assay with Calf thymus DNA [11] is 1.56 ×10⁶ /M. In the assay with Bacillus spizizenii [12], the zone of inhibition at 5 µg/mL amounted to 18.2 mm. The zone of inhibition at 2.5 µg/mL in the assay with Bacillus spizizenii [13] is 14.5 mm. In the assay on Bacillus spizizenii [14], the zone of inhibition at 0.65 µg/mL came to 8.5 mm. For the same molecule, the zone of inhibition at 3.85 µg/mL in the assay on Bacillus spizizenii [15] came out at 16.6 mm.

Regarding `COC(=O)[C@@H]1CC(=O)CN1C(=O)[C@H](NC(=O)[C@@H](NC(=O)c1c2nc3c(C(=O)N[C@H](C(=O)N[C@@H](C(=O)N4CC(=O)C[C@H]4C(=O)OC)C(C)C)[C@@H](C)O)ccc(C)c3oc-2c(C)c(=O)c1N)[C@@H](C)O)C(C)C`, the outcome in the assay on Calf thymus DNA [1], with Calf thymus DNA [2] and in the assay on Calf thymus DNA [3] was inactive. For the same molecule, the Activity entry in the assay on P388 is given as “<=25%”.

On to `Cc1c2oc3c(C)ccc(C(=O)N[C@H](C(=O)N[C@@H](C(=O)NCCO)C(C)C)[C@@H](C)O)c3nc-2c(C(=O)N[C@H](C(=O)N[C@@H](C(=O)NCCO)C(C)C)[C@@H](C)O)c(N)c1=O`, for which the result with Calf thymus DNA [1], in the assay on Calf thymus DNA [2] and in the assay on Calf thymus DNA [3] was inactive. Further, the Activity result in the assay on P388 was “<=25%”.

For `Cc1c2oc3c(C)ccc(C(=O)N[C@H](C(=O)N[C@@H](C(=O)NN)C(C)C)[C@@H](C)O)c3nc-2c(C(=O)N[C@H](C(=O)N[C@@H](C(=O)NN)C(C)C)[C@@H](C)O)c(N)c1=O`, the result in the assay on Calf thymus DNA [1], in the assay with Calf thymus DNA [2] and in the assay with Calf thymus DNA [3] was inactive. Further, the Activity result in the assay on P388 is on record as “<=25%”.

(Values after ChEMBL document CHEMBL3244282, “Synthesis and evaluation of bis-dipeptide and bis-tripeptide analogues of actinomycin D” (1978).)
